Some results are limits rather than exact numbers.

As usually defined, the IC50 is the concentration at which inhibition is half-maximal.

The test system of assay [1] is K562. The experiment in a line: Ratio of cisplatin IC50 to compound IC50 for human K562 cells. Type of assay: functional.
The subject of assay [2] is HEK-293T. Briefly: Cytotoxicity against human 293T cells after 48 hrs by MTT assay. Type of assay: cell-based. The gist of the method:
(§1)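 Cells were kept in RPMI-1640 with 10% FBS, streptomycin and penicillin at 37 °C under 5% CO2. They were seeded at 5000/well and left 24 h, then exposed 48 h to compound (DMSO stock diluted in medium, DMSO ≤0.2%) at final 0.16, 0.63, 2.5, 10, 40 and 160 μM. MTT was added (10% v/v of 5 mg/ml) for 4 h, formazan was dissolved in DMSO and A490 read. IC50 came from the viability-versus-dose plot against control, with three repeats.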

Assay [3] deals with HCT-116. The experiment in a line: Cytotoxicity against human HCT116 cells after 48 hrs by MTT assay. Type of assay: functional, cell-based. The note with it: HCT-116, 48 h. In outline:
as §1
Background: Formazan colour is commonly taken as a measure of viable cells.

Assay [4] relates to MCF7. The experiment in a line: Cytotoxicity against human MCF7 cells after 48 hrs by MTT assay. The note with it: MCF7, 48 h. Type of assay: functional, cell-based. In outline: as §1
The test system of assay [5] is MGC-803. The experiment in a line: Cytotoxicity against human MGC803 cells after 48 hrs by MTT assay. Particulars: MGC-803, 48 h. Type of assay: functional, cell-based. In outline: as §1
The test system of assay [6] is K562. The experiment in a line: Cytotoxicity against human K562 cells after 48 hrs by MTT assay. Type of assay: functional, cell-based. Particulars: K562, 48 h. In outline: as §1
The subject of assay [7] is HepG2. The experiment in a line: Cytotoxicity against human HepG2 cells after 48 hrs by MTT assay. Type of assay: functional, cell-based. The note with it: HepG2, 48 h. The gist of the method:
as §1

The subject of assay [8] is HepG2. The experiment in a line: Ratio of cisplatin IC50 to compound IC50 for human HepG2 cells. Type of assay: functional.
For assay [9], the system named is HepG2. The experiment in a line: Induction apoptosis in human HepG2 cells assessed as apoptotic cells level at 50 uM after 24 hrs using Annexin V-FITC and propidium iodide staining by flow cytometry analysis (reference value: 8.3%). Type of assay: functional. Background: Flow cytometry measures light scatter and fluorescence of single cells or particles in a stream.

Assay [10] concerns HepG2. The experiment in a line: Induction apoptosis in human HepG2 cells assessed as late apoptosis or necrosis cells level at 50 uM after 24 hrs using Annexin V-FITC and propidium iodide staining by flow cytometry analysis (reference value: 5.7%). Type of assay: functional.
Assay [11] relates to MCF7. Briefly: Ratio of cisplatin IC50 to compound IC50 for human MCF7 cells. Type of assay: functional.

For `CC(=O)Nc1ccc2nc3ccccc3nc2c1`, in assay [1], the “Ratio IC50” value is listed as 1.1. Moreover, the IC50 in [2] is over 160 µM; in assay [3] it was over 160 µM; in [4], 82.6 µM; in [5], 93.1 µM; in assay [6], 49.2 µM; in assay [7], over 160 µM.

Take `O=C(Nc1ccc2nc3ccccc3nc2c1)c1ccccc1`: the IC50 in [2] is over 160 µM; in assay [3], 28.2 µM; in [4], over 160 µM; in [5], over 160 µM; in assay [6], over 160 µM; in assay [7] it was over 160 µM.

With `O=C(Nc1ccc2nc3ccccc3nc2c1)c1cccc2ccccc12`, the IC50 in assay [2] is over 160 µM; in [3] it was 131 µM; in assay [4] it was 30.1 µM; in assay [5], 87.9 µM; in [6], 61.2 µM; in assay [7], 44.2 µM.

For `O=C(Nc1ccc2nc3ccccc3nc2c1)c1ccco1`, the IC50 was over 160 µM in assay [2], 86.6 µM in [3], 28.8 µM in assay [4] and 52.2 µM in assay [7].

As to `O=C(Nc1ccc2nc3ccccc3nc2c1)c1cccs1`, the IC50 in [2] was over 160 µM; in assay [3], 68.1 µM; in assay [4] it was over 160 µM; in assay [5], over 160 µM; in [6], over 160 µM; in assay [7], over 160 µM.

Turning to `O=C(Cc1cccs1)Nc1ccc2nc3ccccc3nc2c1`, the half-maximal inhibitory concentration (IC50) in assay [2] is over 160 µM; in assay [3], 95.6 µM; in assay [4], over 160 µM; in [7], over 160 µM.

Regarding `CCOC(=O)Nc1ccc2nc3ccccc3nc2c1`, the “Ratio IC50” value in assay [8] is recorded as 1.2. Further, the half-inhibitory concentration (IC50) in assay [2] is over 160 µM; in [3], over 160 µM; in [4] it was 46.1 µM; in assay [5], over 160 µM; in assay [6], over 160 µM; in assay [7], 15.2 µM.

Take `O=C(CCCl)Nc1ccc2nc3ccccc3nc2c1`: the IC50 in assay [2] was over 160 µM; in assay [3], 141 µM; in [4] it was 37.6 µM; in [5] it was 59.5 µM; in [6] it was 74.5 µM; in assay [7], over 160 µM.

Regarding `O=S(=O)(Nc1ccc2nc3ccccc3nc2c1)c1ccccc1`, the half-maximal inhibitory concentration (IC50) in assay [2], in [3], in assay [4], in [5], in assay [6] and in assay [7] was over 160 µM in each case.

As to `CN(C)C(=O)Nc1ccc2nc3ccccc3nc2c1`, the IC50 is over 160 µM in assay [2], 144 µM in [3], 35.1 µM in assay [4] and over 160 µM in assay [7].

In the case of `CCC(=O)Nc1ccc2nc3ccccc3nc2c1`, the IC50 in assay [2] is over 160 µM; in assay [3] it was 18.9 µM; in [4], 40.7 µM; in assay [5] it was 63.9 µM; in assay [6], 57.7 µM; in assay [7] it was over 160 µM.

Take `CCCC(=O)Nc1ccc2nc3ccccc3nc2c1`: the concentration for half-maximal inhibition (IC50) in [2] is 110 µM; in assay [3], 62.3 µM; in [4], 68.8 µM; in assay [5] it was 43.5 µM; in [6], over 160 µM; in assay [7] it was over 160 µM.

Consider `O=C(Cc1ccccc1)Nc1ccc2nc3ccccc3nc2c1`, for which the IC50 in assay [2], in assay [3], in assay [4], in [5], in assay [6] and in assay [7] was over 160 µM throughout.

For `O=C(Nc1ccc2nc3ccccc3nc2c1)c1ccccc1Cl`, the Activity in [9] turned out to be 36.1%; in assay [10] it was 20.5%. The “Ratio IC50” value is listed as 1.1 in assay [8] and 1.7 in [1]. Also, the IC50 in assay [2] was over 160 µM; in assay [3] it was 91.9 µM; in assay [4], over 160 µM; in [5] it was over 160 µM; in assay [6], 33.4 µM; in assay [7], 16.5 µM.

Consider `O=C(Nc1ccc2nc3ccccc3nc2c1)c1cccc(Cl)c1`, for which the IC50 in assay [2], in assay [3], in [4], in [5], in [6] and in assay [7] was over 160 µM in each case.

For `Cc1ccc(C(=O)Nc2ccc3nc4ccccc4nc3c2)cc1`, the IC50 in assay [2], in assay [3], in assay [4], in assay [5], in assay [6] and in assay [7] was over 160 µM in each case.

For `Cc1ccccc1C(=O)Nc1ccc2nc3ccccc3nc2c1`, the “Ratio IC50” value in assay [11] is on record as 2.4. The IC50 in [2] is over 160 µM; in assay [3], over 160 µM; in assay [4], 11.6 µM; in assay [5], 27.2 µM; in assay [6] it was over 160 µM; in [7] it was over 160 µM.

As to `Cc1cccc(C(=O)Nc2ccc3nc4ccccc4nc3c2)c1`, the “Ratio IC50” value in [8] was 1.1. The IC50 in assay [2] was 56.2 µM; in assay [3], over 160 µM; in [4], over 160 µM; in [5] it was 89 µM; in [6], over 160 µM; in assay [7], 16.7 µM.

For the molecule `COc1ccc(C(=O)Nc2ccc3nc4ccccc4nc3c2)cc1`, the IC50 in assay [2] is over 160 µM; in assay [3] it was over 160 µM; in assay [4], over 160 µM; in assay [5] it was 50.1 µM; in assay [6], over 160 µM; in assay [7], over 160 µM.

`O=C(Nc1ccc2nc3ccccc3nc2c1)C1CCCCC1`: the IC50 in assay [2] was over 160 µM; in assay [3] it was over 160 µM; in [4] it was 137 µM; in assay [5] it was 67.1 µM; in assay [6] it was 78.9 µM; in assay [7], over 160 µM.

In the case of `O=C(CCC1CCCC1)Nc1ccc2nc3ccccc3nc2c1`, the IC50 in [2] is over 160 µM; in assay [3], over 160 µM; in [4] it was over 160 µM; in assay [5] it was 122 µM; in assay [6] it was 157 µM; in [7], over 160 µM.

The values above are taken from ChEMBL document CHEMBL2434917, “Synthesis and anticancer activity of some novel 2-phenazinamine derivatives” (Eur J Med Chem, 2013).
